Data set [1] addresses T1, Acetylcholinesterase (Homo sapiens, UniProt P22303). The data set can be described thus: Inhibition of recombinant human AChE expressed in HEK293 cells using acetylthiocholine iodide as substrate preincubated for 120 mins followed by substrate addition by Ellman's method. Put shortly:
(§1)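 Ellman assay at 37 °C in 0.1 M phosphate pH 8.0 with 340 µM DTNB, 0.02 U/mL enzyme and 550 µM thiocholine substrate. Enzyme and inhibitor preincubated before substrate: AChE 120 min (one compound 60 min), BuChE 15 or 20 min depending on N-substituent. Non-enzymatic blanks run. […] IC50 by linear regression of % inhibition vs log concentration. Mean of 2-3 independent runs in duplicate.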
For orientation: Ellman's reagent forms a yellow product with free thiols.

In data set [2] the target is T2, Fatty-acid amide hydrolase 1 (Rattus norvegicus, UniProt P97612).
T2 sequence (P97612 whole entry): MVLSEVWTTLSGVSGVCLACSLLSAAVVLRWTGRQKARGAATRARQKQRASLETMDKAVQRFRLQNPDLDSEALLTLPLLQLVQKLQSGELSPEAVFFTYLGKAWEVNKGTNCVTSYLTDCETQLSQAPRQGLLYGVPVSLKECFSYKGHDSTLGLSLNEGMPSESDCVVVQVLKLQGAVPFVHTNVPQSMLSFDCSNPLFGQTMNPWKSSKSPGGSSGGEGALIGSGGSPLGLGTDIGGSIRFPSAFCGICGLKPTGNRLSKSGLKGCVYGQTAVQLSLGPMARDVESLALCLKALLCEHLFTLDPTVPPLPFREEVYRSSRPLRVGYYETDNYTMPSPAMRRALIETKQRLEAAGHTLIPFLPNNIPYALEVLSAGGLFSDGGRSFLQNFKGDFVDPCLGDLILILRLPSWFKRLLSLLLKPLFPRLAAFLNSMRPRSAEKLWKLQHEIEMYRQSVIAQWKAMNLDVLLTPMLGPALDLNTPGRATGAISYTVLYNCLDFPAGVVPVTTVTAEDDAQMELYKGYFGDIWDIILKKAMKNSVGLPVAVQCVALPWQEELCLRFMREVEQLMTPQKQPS
The data set can be described thus: Inhibition of FAAH in rat brain membrane using N-arachidonoyl-[14C]-ethanolamine as substrate preincubated for 20 mins followed by substrate addition measured after 30 mins by scintillation counting method. The format is cell membranes. Put shortly:
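Compound preincubated 20 min at 37 °C with rat brain 10,000 x g membranes (70 µg/sample), then [14C]-AEA (diluted with AEA) added in 50 mM Tris-HCl pH 9.00-10.00, 37 °C, 30 min. [14C]-ethanolamine counted by scintillation after CHCl3/MeOH 1:1 extraction.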

Data set [3] addresses T2, Fatty-acid amide hydrolase 1. The data set can be described thus: Inhibition of FAAH in rat brain membrane using N-arachidonoyl-[14C]-ethanolamine as substrate incubated for 30 mins by scintillation counting method. The format is cell membranes. Summed up: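 Rat brain 10,000 x g membrane fraction (70 µg/sample) co-incubated with compound and [14C]-AEA diluted with unlabelled AEA in 50 mM Tris-HCl, pH 9.00-10.00, 37 °C, 30 min. Released [14C]-ethanolamine measured by scintillation of the aqueous phase after CHCl3/MeOH 1:1 extraction.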

Data set [4] deals with T3, Cholinesterase (Homo sapiens, UniProt P06276). The data set can be described thus: Inhibition of human serum BuChE using butyrylthiocholine iodide as substrate preincubated for 15 mins followed by substrate addition by Ellman's method. Summed up: as §1
Data set [5] deals with T1, Acetylcholinesterase. The data set can be described thus: Inhibition of recombinant human AChE expressed in HEK293 cells assessed as enzyme carbamoylation using acetylthiocholine iodide as substrate preincubated with enzyme followed by substrate addition by Ellman's method. As to conditions: TDE = time-dependent effect.
Data set [6] addresses T3, Cholinesterase. The data set can be described thus: Inhibition of human serum BuChE assessed as enzyme carbamoylation using butyrylthiocholine iodide as substrate preincubated with enzyme followed by substrate addition by Ellman's method. As to conditions: TDE = time-dependent effect.
For data set [7], the system named is Homo sapiens. The data set can be described thus: Binding affinity to AChE in human assessed as enzyme reactivation half life at 8 to 40 mg/kg, po. It counts as functional, organism-based.
Another data set concerns SH-SY5Y. The data set can be described thus: Cytotoxicity against human SH-SY5Y assessed as reduction in cell viability at 1 to 50 uM after 24 hrs by MTT assay. It counts as cell-based. Put shortly: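 SH-SY5Y neuroblastoma cells grown in DMEM with 2 mM L-glutamine, penicillin/streptomycin and 10% FBS. Cells seeded and cultured overnight at 37°C, 5% CO2. Compounds in DMSO (final under 0.1%) added for 24 h. MTT 0.5 mg/mL added for 3 h, formazan taken up in isopropanol, absorbance read at 620 nm. Viability given relative to vehicle. Three independent experiments in quadruplicate.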

The target of data set [8] is T3, Cholinesterase. The data set can be described thus: Inhibition of human serum BuChE using butyrylthiocholine iodide as substrate preincubated for 20 mins followed by substrate addition by Ellman's method. Put shortly:
as §1

In data set [9] the test system is Homo sapiens. The data set can be described thus: Binding affinity to AChE in human assessed as enzyme reactivation half life at 1.5 mg/kg, iv dosed over 60 mins infusion. The format is functional, organism-based.

We go through 24 compounds from ChEMBL document CHEMBL3826877, “Fatty Acid Amide Hydrolase (FAAH), Acetylcholinesterase (AChE), and Butyrylcholinesterase (BuChE): Networked Targets for the Development of Carbamates as Potential Anti-Alzheimer's Disease Agents” (J Med Chem, 2016).

T3 sequence (P06276 whole entry): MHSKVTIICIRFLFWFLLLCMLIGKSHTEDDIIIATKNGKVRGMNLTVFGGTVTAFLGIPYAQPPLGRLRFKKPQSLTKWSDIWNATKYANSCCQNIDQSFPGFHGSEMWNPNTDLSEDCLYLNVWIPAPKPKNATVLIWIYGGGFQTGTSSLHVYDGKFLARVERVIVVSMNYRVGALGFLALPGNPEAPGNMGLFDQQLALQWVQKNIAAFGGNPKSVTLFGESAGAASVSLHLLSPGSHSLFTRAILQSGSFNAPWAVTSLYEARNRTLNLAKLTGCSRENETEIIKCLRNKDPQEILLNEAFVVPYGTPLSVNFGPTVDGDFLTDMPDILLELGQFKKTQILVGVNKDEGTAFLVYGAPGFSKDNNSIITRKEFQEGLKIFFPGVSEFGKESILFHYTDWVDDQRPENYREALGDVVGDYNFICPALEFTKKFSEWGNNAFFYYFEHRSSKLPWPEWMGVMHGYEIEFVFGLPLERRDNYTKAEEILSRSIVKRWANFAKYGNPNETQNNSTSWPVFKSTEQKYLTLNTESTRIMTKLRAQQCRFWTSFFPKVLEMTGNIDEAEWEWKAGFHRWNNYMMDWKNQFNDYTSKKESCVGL
T1 sequence (P22303 whole entry): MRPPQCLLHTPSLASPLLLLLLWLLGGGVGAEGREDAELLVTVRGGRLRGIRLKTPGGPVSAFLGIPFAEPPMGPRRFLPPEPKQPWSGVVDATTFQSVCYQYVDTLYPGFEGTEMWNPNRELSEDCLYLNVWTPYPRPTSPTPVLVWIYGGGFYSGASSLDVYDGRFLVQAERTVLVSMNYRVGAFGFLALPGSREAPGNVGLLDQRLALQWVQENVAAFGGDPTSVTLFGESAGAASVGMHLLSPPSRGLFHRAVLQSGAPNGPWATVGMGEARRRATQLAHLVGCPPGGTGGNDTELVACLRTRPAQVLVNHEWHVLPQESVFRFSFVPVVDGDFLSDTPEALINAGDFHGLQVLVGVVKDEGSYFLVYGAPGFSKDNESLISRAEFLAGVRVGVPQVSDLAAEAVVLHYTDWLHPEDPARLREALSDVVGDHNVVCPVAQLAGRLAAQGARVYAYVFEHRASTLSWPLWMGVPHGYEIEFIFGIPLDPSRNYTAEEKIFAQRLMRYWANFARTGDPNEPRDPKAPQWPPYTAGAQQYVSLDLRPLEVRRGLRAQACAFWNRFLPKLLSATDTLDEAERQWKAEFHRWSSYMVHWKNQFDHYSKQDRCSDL

What is called IC50 is the concentration that inhibits the measured activity by half. For `COc1ccc(-c2cc3cc(OCCCN(C)Cc4cccc(OC(=O)NCCCCCc5ccccc5)c4)ccc3oc2=O)cc1`, the IC50 at Acetylcholinesterase [1] was found to be 179 nM; in data set [2], 211 nM; in data set [3], 2830 nM; against Cholinesterase [4], 1.15 nM. Also, the inhibition entry on Acetylcholinesterase [5] and at Cholinesterase [6] was “tde” each time.

Turning to `CN(CCCOc1ccc2ccc(=O)oc2c1)Cc1cccc(OC(=O)NCCCCCCc2ccccc2)c1`, the IC50 came to 109 nM on Acetylcholinesterase [1], 530 nM in data set [2], 1790 nM in [3] and 2.85 nM against Cholinesterase [4]. Moreover, the inhibition entry on Acetylcholinesterase [5] and at Cholinesterase [6] was “tde” in each case.

Consider `CCCCCCCNC(=O)Oc1ccc2c(c1)[C@]1(C)CCN(C)[C@@H]1N2C`, for which the T1/2 in the data set with Homo sapiens [7] worked out at 10 h.

Regarding `O=C(NCCCCCc1ccccc1)Oc1ccc(Cn2cc(COc3ccc4ccc(=O)oc4c3)nn2)cc1`, the IC50 at Acetylcholinesterase [1] is 255 nM; in data set [2], 28.5 nM; in data set [3], 113 nM; at Cholinesterase [4] it was 1.17 nM.

Take `NC(=O)c1cccc(-c2cccc(OC(=O)NC3CCCCC3)c2)c1` [URB-597]: in the data set with SH-SY5Y, the Activity entry is recorded as “Non-toxic”.

As to `COc1ccc(-c2cc3ccc(OCCCN(C)Cc4cccc(OC(=O)NCCCCCc5ccccc5)c4)cc3oc2=O)cc1`, the IC50 at Acetylcholinesterase [1] turned out to be 312 nM; in data set [2] it was 322 nM; in data set [3], 2330 nM; against Cholinesterase [4] it was 1.3 nM. For the same compound, the inhibition entry at Acetylcholinesterase [5] and on Cholinesterase [6] was “tde” in each case.

Consider `CCCCCCCNC(=O)Oc1cccc(CN(C)CCCOc2ccc3c4c(c(=O)oc3c2)CCCC4)c1`, for which the half-inhibitory concentration (IC50) was determined as 21.6 nM on Acetylcholinesterase [1], 306 nM in data set [2], 2490 nM in [3] and 0.27 nM on Cholinesterase [8]. Besides, the inhibition result at Acetylcholinesterase [5] and on Cholinesterase [6] was “tde” throughout.

Take `CCCCCCCNC(=O)Oc1cccc(CN(C)CCCOc2ccc3c(=O)c4cccnc4oc3c2)c1`: the IC50 stood at 13 nM on Acetylcholinesterase [1], 202 nM in data set [2], 3130 nM in data set [3] and 0.69 nM at Cholinesterase [8]. The inhibition result at Acetylcholinesterase [5] and on Cholinesterase [6] was “tde” throughout.

As to `CN(CCCCCOc1ccc2ccc(=O)oc2c1)Cc1cccc(OC(=O)NCCCCCc2ccccc2)c1`, the IC50 was 88.1 nM on Acetylcholinesterase [1], 120 nM in data set [2], 798 nM in data set [3] and 1.23 nM at Cholinesterase [4]. In addition, the inhibition result at Acetylcholinesterase [5] and on Cholinesterase [6] was “tde” throughout.

As for `CCCCCCCNC(=O)Oc1cccc(CN(C)CCCCCOc2ccc3ccc(=O)oc3c2)c1`, the half-maximal inhibitory concentration (IC50) at Acetylcholinesterase [1] was found to be 11.3 nM; in data set [2] it was 242 nM; in [3] it was 1290 nM; against Cholinesterase [8], 0.79 nM. Moreover, the inhibition entry on Acetylcholinesterase [5] and at Cholinesterase [6] was “tde” each time.

Consider `CNC(=O)Oc1ccc2c(c1)[C@]1(C)CCN(C)[C@@H]1N2C`, for which the T1/2 in the data set with Homo sapiens [9] came to 0.5 h.

Take `CN(CCCOc1ccc2cc(-c3ccc(Cl)cc3)c(=O)oc2c1)Cc1cccc(OC(=O)NCCCCCc2ccccc2)c1`: the IC50 at Acetylcholinesterase [1] turned out to be 900 nM; in [2], 265 nM; in data set [3] it was 1470 nM; at Cholinesterase [4] it was 3.51 nM. The inhibition entry on Acetylcholinesterase [5] and on Cholinesterase [6] was “tde” in each case.

On to `O=C(NCCCCCc1ccccc1)Oc1cccc(Cn2cc(COc3ccc4ccc(=O)oc4c3)nn2)c1`, for which the IC50 on Acetylcholinesterase [1] was 922 nM; in data set [2], 27.9 nM; in data set [3], 157 nM; on Cholinesterase [4], 42.7 nM.

With `CCCCCCCNC(=O)Oc1cccc(CN(C)CCCCCOc2ccc3c(c2)Oc2ncccc2C3)c1`, the IC50 on Acetylcholinesterase [1] came out at 6.92 nM; in data set [2], 178 nM; in data set [3], 2180 nM; against Cholinesterase [8] it was 0.53 nM. The inhibition entry on Acetylcholinesterase [5] and at Cholinesterase [6] was “tde” in each case.

Regarding `CCCCCCCNC(=O)Oc1ccc(-n2cc(COc3ccc4ccc(=O)oc4c3)nn2)cc1`, the IC50 on Acetylcholinesterase [1] was 158000 nM; in [2], 21.3 nM; in data set [3] it was 167 nM; at Cholinesterase [8], 122000 nM.

For `CN(CCCOc1ccc2c3c(c(=O)oc2c1)CCCC3)Cc1cccc(OC(=O)NCCCCCc2ccccc2)c1`, the IC50 on Acetylcholinesterase [1] worked out at 89.9 nM; in data set [2], 1390 nM; in data set [3], 3480 nM; against Cholinesterase [4], 1.44 nM. In addition, the inhibition entry at Acetylcholinesterase [5] and at Cholinesterase [6] was “tde” in each case.

As to `Cc1cc(=O)oc2cc(OCCCN(C)Cc3cccc(OC(=O)NCCCCCc4ccccc4)c3)ccc12`, the IC50 amounted to 80.5 nM at Acetylcholinesterase [1], 135 nM in [2], 459 nM in data set [3] and 2.75 nM at Cholinesterase [4]. In addition, the inhibition entry at Acetylcholinesterase [5] and at Cholinesterase [6] was “tde” in each case.

Turning to `CN(CCCOc1ccc2cc(-c3ccccc3)c(=O)oc2c1)Cc1cccc(OC(=O)NCCCCCc2ccccc2)c1`, the IC50 on Acetylcholinesterase [1] was 125 nM; in [2], 250 nM; in data set [3], 1850 nM; against Cholinesterase [4], 2.06 nM. Moreover, the inhibition result on Acetylcholinesterase [5] and on Cholinesterase [6] was “tde” in each case.

Consider `CCCCCCCNC(=O)Oc1cccc(-n2cc(COc3ccc4ccc(=O)oc4c3)nn2)c1`, for which the 50% inhibitory concentration (IC50) on Acetylcholinesterase [1] came to 702 nM; in [2], 15.7 nM; in [3] it was 61.9 nM; on Cholinesterase [8], 71.2 nM. In the data set on SH-SY5Y, the Activity entry is reported as “Non-toxic”.

Consider `O=C(NCCCCCc1ccccc1)Oc1ccc(-n2cc(COc3ccc4ccc(=O)oc4c3)nn2)cc1`, for which the IC50 was found to be 47900 nM on Acetylcholinesterase [1], 43.3 nM in data set [2], 236 nM in [3] and 1230 nM at Cholinesterase [4].

As for `CCCCCCCNC(=O)Oc1cccc(Cn2cc(COc3ccc4ccc(=O)oc4c3)nn2)c1`, the IC50 on Acetylcholinesterase [1] is 1040 nM; in data set [2], 32.6 nM; in data set [3], 109 nM; on Cholinesterase [8], 78.2 nM.

Regarding `O=C(NCCCCCc1ccccc1)Oc1cccc(-n2cc(COc3ccc4ccc(=O)oc4c3)nn2)c1`, the concentration for half-maximal inhibition (IC50) came out at 1170 nM on Acetylcholinesterase [1], 44.7 nM in data set [2], 209 nM in data set [3] and 15.2 nM against Cholinesterase [4].

As to `CCCCCCCNC(=O)Oc1ccc(Cn2cc(COc3ccc4ccc(=O)oc4c3)nn2)cc1`, the IC50 at Acetylcholinesterase [1] was determined as 214 nM; in [2], 55 nM; in data set [3], 354 nM; on Cholinesterase [8], 15.9 nM.

`CN(CCCOc1ccc2c(c1)oc(=O)c1ccccc12)Cc1cccc(OC(=O)NCCCCCc2ccccc2)c1`: the half-inhibitory concentration (IC50) was found to be 390 nM at Acetylcholinesterase [1], 312 nM in data set [2], 1830 nM in [3] and 1.19 nM at Cholinesterase [4]. The inhibition result at Acetylcholinesterase [5] and on Cholinesterase [6] was “tde” each time.
